Tests used:
[1] = target: T1, Peroxisome proliferator-activated receptor gamma (Homo sapiens, UniProt P37231)
T1 sequence (P37231 whole entry): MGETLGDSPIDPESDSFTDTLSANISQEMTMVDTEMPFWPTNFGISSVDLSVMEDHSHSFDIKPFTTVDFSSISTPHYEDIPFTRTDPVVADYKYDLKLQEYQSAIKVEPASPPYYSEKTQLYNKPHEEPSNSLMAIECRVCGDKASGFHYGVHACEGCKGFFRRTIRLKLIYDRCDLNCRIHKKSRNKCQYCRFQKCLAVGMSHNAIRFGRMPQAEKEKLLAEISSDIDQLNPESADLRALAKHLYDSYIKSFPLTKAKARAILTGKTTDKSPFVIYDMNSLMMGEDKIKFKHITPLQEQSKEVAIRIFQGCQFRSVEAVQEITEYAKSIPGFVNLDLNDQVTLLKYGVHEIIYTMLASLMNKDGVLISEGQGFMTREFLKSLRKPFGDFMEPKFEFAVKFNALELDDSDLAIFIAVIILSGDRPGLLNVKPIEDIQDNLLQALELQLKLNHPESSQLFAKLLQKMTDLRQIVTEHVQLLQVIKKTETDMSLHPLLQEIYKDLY

[2] = target: T2, Peroxisome proliferator-activated receptor alpha (Homo sapiens, UniProt Q07869)
T2 sequence (Q07869 whole entry): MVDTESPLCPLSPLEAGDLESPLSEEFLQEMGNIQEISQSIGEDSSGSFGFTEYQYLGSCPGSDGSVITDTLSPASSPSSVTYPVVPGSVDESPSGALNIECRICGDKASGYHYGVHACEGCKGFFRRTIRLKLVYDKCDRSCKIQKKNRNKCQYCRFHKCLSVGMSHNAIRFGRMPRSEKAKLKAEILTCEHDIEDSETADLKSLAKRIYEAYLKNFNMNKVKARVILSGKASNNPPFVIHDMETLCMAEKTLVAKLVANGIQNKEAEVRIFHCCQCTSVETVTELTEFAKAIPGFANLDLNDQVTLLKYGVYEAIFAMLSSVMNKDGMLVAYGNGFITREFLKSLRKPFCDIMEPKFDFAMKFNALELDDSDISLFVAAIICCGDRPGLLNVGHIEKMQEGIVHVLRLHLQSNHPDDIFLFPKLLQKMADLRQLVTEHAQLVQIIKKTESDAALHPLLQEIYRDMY

[3] = target: T3, Peroxisome proliferator-activated receptor gamma (Mus musculus, UniProt P37238); assay: Compound was tested for its agonist activity against murine Peroxisome proliferator activated receptor gamma-Gal4 chimeric receptor in transfected CV-1 cells; format: functional, cell-based
T3 sequence (P37238 whole entry): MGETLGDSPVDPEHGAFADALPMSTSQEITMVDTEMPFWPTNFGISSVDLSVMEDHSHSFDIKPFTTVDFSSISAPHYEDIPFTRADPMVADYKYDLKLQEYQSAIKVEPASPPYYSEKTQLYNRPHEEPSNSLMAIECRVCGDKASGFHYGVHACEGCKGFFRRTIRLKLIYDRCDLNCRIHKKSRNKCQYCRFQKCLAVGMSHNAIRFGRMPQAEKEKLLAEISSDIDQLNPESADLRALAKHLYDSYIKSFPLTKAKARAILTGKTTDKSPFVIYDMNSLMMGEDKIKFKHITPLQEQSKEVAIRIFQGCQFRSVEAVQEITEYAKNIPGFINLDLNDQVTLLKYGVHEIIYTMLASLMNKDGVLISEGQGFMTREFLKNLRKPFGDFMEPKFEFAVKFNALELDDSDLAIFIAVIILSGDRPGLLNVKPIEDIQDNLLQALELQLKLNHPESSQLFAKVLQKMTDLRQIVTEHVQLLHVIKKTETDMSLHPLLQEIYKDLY

[4] = target: T4, Peroxisome proliferator-activated receptor alpha (Mus musculus, UniProt P23204); assay: Compound was tested for its agonist activity against murine Peroxisome proliferator activated receptor alpha-Gal4 chimeric receptor transfected CV-1 cells; format: functional, cell-based
T4 sequence (P23204 whole entry): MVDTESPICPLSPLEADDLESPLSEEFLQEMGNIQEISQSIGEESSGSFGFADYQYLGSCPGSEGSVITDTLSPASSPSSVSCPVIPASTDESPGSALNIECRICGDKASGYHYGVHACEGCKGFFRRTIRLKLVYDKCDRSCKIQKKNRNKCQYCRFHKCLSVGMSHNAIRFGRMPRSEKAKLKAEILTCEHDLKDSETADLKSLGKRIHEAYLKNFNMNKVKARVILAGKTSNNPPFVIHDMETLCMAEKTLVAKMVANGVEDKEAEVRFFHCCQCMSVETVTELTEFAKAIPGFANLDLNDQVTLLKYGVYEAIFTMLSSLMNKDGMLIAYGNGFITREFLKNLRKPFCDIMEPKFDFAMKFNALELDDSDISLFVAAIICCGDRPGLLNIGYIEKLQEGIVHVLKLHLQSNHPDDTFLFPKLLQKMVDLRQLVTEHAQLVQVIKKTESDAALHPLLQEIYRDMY
How it was run: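 PPAR-GAL4 chimeric receptor transiently transfected into CV-1 cells; reporter activity read after compound exposure, with concentrations tested up to 300 µM.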

[5] = species: Rattus norvegicus; assay: Minimum effective dose producing a 40-60% decrease in serum TLDL cholesterol in rats relative to vehicle -treated controls; format: functional; conditions: read-out: MED
[6] = target: T5, Peroxisome proliferator-activated receptor delta (Mus musculus, UniProt P35396); assay: Compound was tested for its agonist activity against murine Peroxisome proliferator activated receptor delta-GAL4 chimeric receptor in transfected CV-1 cells; format: functional, cell-based
T5 sequence (P35396 whole entry): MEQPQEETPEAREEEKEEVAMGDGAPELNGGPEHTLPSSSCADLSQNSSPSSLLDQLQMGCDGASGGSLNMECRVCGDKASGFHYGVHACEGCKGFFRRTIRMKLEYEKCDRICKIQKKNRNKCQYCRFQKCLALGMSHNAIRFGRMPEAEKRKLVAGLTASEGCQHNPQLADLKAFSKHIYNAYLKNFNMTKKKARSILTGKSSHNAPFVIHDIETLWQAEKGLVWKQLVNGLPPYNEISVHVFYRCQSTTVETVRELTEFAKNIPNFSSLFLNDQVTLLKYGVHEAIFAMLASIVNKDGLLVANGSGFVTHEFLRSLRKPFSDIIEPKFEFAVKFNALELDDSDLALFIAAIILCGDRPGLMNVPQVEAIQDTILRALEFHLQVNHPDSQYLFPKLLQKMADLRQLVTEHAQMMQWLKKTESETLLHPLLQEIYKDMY

[7] = target: T6, Peroxisome proliferator-activated receptor delta (Homo sapiens, UniProt Q03181); assay: Compound was tested for agonist activity on human Peroxisome proliferator activated receptor delta-GAL4 chimeric receptor in transfected CV-1 cells; IA = Inactive; format: functional, cell-based
T6 sequence (Q03181 whole entry): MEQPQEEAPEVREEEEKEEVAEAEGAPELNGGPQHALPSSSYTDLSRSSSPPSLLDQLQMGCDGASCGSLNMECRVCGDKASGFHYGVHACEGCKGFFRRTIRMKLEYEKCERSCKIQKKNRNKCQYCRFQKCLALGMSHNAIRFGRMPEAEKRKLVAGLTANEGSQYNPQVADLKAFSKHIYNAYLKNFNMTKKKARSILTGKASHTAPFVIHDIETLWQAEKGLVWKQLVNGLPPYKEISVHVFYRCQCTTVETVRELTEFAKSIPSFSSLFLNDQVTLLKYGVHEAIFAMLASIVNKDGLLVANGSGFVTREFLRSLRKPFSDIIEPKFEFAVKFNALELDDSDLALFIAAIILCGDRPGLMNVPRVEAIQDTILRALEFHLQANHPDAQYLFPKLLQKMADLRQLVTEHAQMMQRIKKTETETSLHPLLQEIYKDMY

[8] = target: T5, Peroxisome proliferator-activated receptor delta; assay: Compound was tested for its agonist activity against murine Peroxisome proliferator activated receptor delta-GAL4 chimeric receptor in transfected CV-1 cells; IA = Inactive; format: functional, cell-based
[9] = target: T6, Peroxisome proliferator-activated receptor delta; assay: Compound was tested for agonist activity on human Peroxisome proliferator activated receptor delta-GAL4 chimeric receptor in transfected CV-1 cells; format: functional, cell-based

EC50 [1] [µM]	EC50 [2] [µM]	EC50 [3] [µM]	EC50 [4] [µM]	EC50 [7]	EC50 [8]	Structure (SMILES)	minimal effective dose [5] [mg/kg]	EC50 [6] [µM]	EC50 [9] [µM]
1.6	0.15	1	0.053			CC(C)(Oc1ccc(CCN(CCCCCC2CCCCC2)C(=O)Nc2ccc(F)cc2)cc1)C(=O)O	1	23	
		250		Not Active	Not Active	CC(C)(Oc1ccc(C(=O)c2ccc(Cl)cc2)cc1)C(=O)O [FENOFIBRIC ACID]	50		
> 300	55	> 300	50	Not Active	Not Active	CC(C)(Oc1ccc(Cl)cc1)C(=O)O [CLOFIBRIC ACID]			
60		55	90			CC(C)(Oc1ccc(CCNC(=O)c2ccc(Cl)cc2)cc1)C(=O)O [BEZAFIBRATE]	50	110	20
0.28	0.41	0.87	0.033			CCCCCCCN(CCc1ccc(OC(C)(C)C(=O)O)cc1)C(=O)Nc1ccc(F)cc1	0.1	5.5	3.1

Structure (SMILES)	EC50 [1] [µM]	EC50 [2] [µM]	EC50 [3] [µM]	EC50 [4] [µM]	EC50 [7]	EC50 [8]	minimal effective dose [5] [mg/kg]	EC50 [6] [µM]	EC50 [9] [µM]
CCCCCCCN(CCc1ccc(OC(C)(C)C(=O)O)cc1)C(=O)Nc1ccc(F)cc1F	0.2	0.79	0.4	0.01			0.1	3.2	
CC(C)(Oc1ccc(CCN(C(=O)Nc2ccc(F)cc2F)C2CCCCCC2)cc1)C(=O)O	0.006		0.012	0.12			1	1.4	0.79
CCCCCCCN(CCc1ccc(SC(C)(C)C(=O)O)cc1)C(=O)Nc1ccc(F)cc1F [GSK-9578]			1.5	0.005			0.2	2.6	1.4

— ChEMBL document CHEMBL1132388, “A ureido-thioisobutyric acid (GW9578) is a subtype-selective PPARalpha agonist with potent lipid-lowering activity” (J Med Chem, 1999)
